For test [1], the target named is T1, Lysine-specific demethylase 4A (Homo sapiens, UniProt O75164).
T1 sequence (O75164 whole entry): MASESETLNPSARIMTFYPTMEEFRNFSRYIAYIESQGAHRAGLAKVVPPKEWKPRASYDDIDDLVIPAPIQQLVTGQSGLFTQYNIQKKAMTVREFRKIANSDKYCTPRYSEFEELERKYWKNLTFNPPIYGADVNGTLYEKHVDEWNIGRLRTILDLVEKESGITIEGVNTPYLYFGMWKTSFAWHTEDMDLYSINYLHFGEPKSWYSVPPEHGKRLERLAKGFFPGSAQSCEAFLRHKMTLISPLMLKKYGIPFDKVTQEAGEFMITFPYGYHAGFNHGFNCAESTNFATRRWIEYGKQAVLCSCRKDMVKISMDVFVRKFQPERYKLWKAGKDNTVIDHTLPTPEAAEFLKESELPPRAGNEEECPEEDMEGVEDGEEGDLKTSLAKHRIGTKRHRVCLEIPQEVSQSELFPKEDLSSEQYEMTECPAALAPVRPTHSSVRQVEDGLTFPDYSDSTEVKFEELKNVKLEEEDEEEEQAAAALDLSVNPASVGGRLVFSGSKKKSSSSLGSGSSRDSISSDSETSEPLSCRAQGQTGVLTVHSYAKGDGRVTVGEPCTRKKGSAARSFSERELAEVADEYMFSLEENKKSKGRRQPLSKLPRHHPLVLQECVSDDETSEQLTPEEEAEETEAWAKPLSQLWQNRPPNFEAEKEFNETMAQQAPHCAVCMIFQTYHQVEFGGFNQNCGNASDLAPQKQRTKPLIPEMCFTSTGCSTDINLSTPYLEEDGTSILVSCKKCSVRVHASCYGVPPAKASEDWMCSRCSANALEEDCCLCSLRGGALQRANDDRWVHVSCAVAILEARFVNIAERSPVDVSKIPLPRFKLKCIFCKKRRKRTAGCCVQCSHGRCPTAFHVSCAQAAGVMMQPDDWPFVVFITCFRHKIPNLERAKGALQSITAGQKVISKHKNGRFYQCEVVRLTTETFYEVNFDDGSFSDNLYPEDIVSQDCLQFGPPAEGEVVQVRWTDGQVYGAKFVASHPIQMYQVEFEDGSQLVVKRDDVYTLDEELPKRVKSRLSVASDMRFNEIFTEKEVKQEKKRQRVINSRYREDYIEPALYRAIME
The experiment in a line: Inhibition of JMJD2A tudor domain (unknown origin) using histone H4 peptide trimethylated on lysine 20 as substrate.

Test [2] relates to Candida albicans. The experiment in a line: Inhibition of histone acetyltransferase Rtt109 in Candida albicans assessed as camptothecin-induced DNA damage.
For test [3], the system named is Candida albicans. The experiment in a line: Inhibition of histone acetyltransferase Rtt109 in Candida albicans assessed as inhibition of H3K56 acetylation.
Test [4] concerns the target Histone acetyltransferase p300 (Homo sapiens) (UniProt Q09472). Put plainly: Inhibition of N-terminal 6xHis-Flag epitope-tagged histone acetyltransferase p300 catalytic domain (1195 to 1810) (unknown origin) expressed in Escherichia coli BL21 using (H3-H4)2 peptide and acetyl-coenzyme A as substrate assessed as inhibition of lysine acetylation incubated for 5 mins prior to acetyl-coenzyme A addition measured after 30 mins by ELISA. Put shortly: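 p300 (15 µg/ml) with […] (H3-H4)2 tetramers. Pre-incubated 5 min with compound or DMSO, then started with 15 µM acetyl-CoA. Run 30 min at 30°C. Lysine acetylation detected by ELISA with a polyclonal anti-acetyllysine antibody.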

For test [5] the target is unchanged. Put plainly: Inhibition of N-terminal 6xHis-Flag epitope-tagged histone acetyltransferase p300 catalytic domain (1195 to 1810) (unknown origin) expressed in Escherichia coli BL21 using acetyl-coenzyme A as substrate assessed as release of coenzyme A incubated for 5 mins prior to acetyl-coenzyme A addition measured every 2 mins for 10 mins by ThioGlo1 assay. The gist of the method: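 p300 (15 µg/ml) or Gcn5 (3.1 µg/ml, 61 nM) with 15 µM H3n21 peptide. Pre-incubated 5 min at 30°C with compound (up to 100 µM) or DMSO. Started with 30 µM acetyl-CoA. Released CoA quantified every 2 min over the first 10 min. Rates from linear regression of product versus time.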

Test [6] concerns the target T2, Histone acetyltransferase SAS2 (Saccharomyces cerevisiae (strain ATCC 204508 / S288c) (Baker's yeast)) (UniProt P40963).
T2 sequence (whole entry): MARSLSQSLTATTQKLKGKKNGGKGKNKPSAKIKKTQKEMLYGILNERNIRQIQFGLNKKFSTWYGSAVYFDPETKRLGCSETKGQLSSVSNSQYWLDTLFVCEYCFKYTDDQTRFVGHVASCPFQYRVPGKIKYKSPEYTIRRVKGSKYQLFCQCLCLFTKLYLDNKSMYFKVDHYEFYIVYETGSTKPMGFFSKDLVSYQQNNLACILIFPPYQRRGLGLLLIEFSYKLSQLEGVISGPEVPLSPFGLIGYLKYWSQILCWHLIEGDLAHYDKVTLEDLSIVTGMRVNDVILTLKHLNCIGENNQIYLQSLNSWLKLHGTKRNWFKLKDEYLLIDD
The experiment in a line: Inhibition of Vps75-stimulated recombinant Saccharomyces cerevisiae 6xHis-tagged histone acetyltransferase Rtt109 using H3n21 peptide and acetyl-coenzyme A as substrate assessed as release of coenzyme A at 56 1.3 nM incubated for 5 mins prior to acetyl-coenzyme A addition measured every 2 mins for 10 mins by ThioGlo1 assay relative to control.

Test [7] has as its target Histone acetyltransferase RTT109 (Saccharomyces cerevisiae) (UniProt Q07794). Put plainly: Inhibition of Vps75-stimulated recombinant Saccharomyces cerevisiae 6xHis-tagged histone acetyltransferase Rtt109 using H3n21 peptide as substrate assessed as release of coenzyme A at […] by ThioGlo1 assay relative to control. On the set-up: scale not given: the % may be the effect or the level left.

The target is the same in test [8]. The experiment in a line: Irreversible inhibition of Vps75-stimulated recombinant Saccharomyces cerevisiae 6xHis-tagged histone acetyltransferase Rtt109 using H3n21 peptide as substrate assessed as release of coenzyme A at […] after 4 hrs by 10 fold dilution assay relative to control. The arrangement: scale not given: the % may be the effect or the level left.
Test [9] relates to Rtt109 (Saccharomyces cerevisiae). The experiment in a line: Inhibition of Vps75-stimulated recombinant Saccharomyces cerevisiae 6xHis-tagged histone acetyltransferase Rtt109 using H3n21 peptide and acetyl-coenzyme A as substrate assessed as release of CoA at 0.3 to 10 uM preincubated for 5 mins with H3n21 followed by acetyl-coenzyme A addition measured ….
Test [10] shares this test system. Put plainly: Inhibition of Vps75-stimulated recombinant Saccharomyces cerevisiae 6xHis-tagged histone acetyltransferase Rtt109 using H3n21 peptide and acetyl-coenzyme A as substrate assessed as release of CoA at 0.1 to 1 uM preincubated for 5 mins with H3n21 followed by acetyl-coenzyme A addition measured after ….

Here are results for nine compounds from ChEMBL document CHEMBL2384941, “A small molecule inhibitor of fungal histone acetyltransferase Rtt109” (Bioorg Med Chem Lett, 2013).

pIC50: −log10 of the molar value. Activity calls are given as the source filed them. The calls are words filed in the database; no cut-off is given here.

Histone acetyltransferase RTT109 (Saccharomyces cerevisiae), sequence (Q07794 whole entry, looked up): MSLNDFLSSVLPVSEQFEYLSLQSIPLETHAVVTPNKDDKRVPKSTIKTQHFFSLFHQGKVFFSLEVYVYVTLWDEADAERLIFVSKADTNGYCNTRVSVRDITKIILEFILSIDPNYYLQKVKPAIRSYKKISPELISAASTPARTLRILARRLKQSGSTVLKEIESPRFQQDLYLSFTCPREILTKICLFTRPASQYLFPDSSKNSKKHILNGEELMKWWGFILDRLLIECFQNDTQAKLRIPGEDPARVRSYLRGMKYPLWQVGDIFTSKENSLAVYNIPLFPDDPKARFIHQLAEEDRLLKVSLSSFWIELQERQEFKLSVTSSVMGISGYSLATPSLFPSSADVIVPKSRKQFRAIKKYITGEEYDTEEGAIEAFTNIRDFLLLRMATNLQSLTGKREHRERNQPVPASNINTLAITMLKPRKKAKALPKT
Histone acetyltransferase p300 (Homo sapiens), sequence (Q09472 whole entry, the tested form may be a part): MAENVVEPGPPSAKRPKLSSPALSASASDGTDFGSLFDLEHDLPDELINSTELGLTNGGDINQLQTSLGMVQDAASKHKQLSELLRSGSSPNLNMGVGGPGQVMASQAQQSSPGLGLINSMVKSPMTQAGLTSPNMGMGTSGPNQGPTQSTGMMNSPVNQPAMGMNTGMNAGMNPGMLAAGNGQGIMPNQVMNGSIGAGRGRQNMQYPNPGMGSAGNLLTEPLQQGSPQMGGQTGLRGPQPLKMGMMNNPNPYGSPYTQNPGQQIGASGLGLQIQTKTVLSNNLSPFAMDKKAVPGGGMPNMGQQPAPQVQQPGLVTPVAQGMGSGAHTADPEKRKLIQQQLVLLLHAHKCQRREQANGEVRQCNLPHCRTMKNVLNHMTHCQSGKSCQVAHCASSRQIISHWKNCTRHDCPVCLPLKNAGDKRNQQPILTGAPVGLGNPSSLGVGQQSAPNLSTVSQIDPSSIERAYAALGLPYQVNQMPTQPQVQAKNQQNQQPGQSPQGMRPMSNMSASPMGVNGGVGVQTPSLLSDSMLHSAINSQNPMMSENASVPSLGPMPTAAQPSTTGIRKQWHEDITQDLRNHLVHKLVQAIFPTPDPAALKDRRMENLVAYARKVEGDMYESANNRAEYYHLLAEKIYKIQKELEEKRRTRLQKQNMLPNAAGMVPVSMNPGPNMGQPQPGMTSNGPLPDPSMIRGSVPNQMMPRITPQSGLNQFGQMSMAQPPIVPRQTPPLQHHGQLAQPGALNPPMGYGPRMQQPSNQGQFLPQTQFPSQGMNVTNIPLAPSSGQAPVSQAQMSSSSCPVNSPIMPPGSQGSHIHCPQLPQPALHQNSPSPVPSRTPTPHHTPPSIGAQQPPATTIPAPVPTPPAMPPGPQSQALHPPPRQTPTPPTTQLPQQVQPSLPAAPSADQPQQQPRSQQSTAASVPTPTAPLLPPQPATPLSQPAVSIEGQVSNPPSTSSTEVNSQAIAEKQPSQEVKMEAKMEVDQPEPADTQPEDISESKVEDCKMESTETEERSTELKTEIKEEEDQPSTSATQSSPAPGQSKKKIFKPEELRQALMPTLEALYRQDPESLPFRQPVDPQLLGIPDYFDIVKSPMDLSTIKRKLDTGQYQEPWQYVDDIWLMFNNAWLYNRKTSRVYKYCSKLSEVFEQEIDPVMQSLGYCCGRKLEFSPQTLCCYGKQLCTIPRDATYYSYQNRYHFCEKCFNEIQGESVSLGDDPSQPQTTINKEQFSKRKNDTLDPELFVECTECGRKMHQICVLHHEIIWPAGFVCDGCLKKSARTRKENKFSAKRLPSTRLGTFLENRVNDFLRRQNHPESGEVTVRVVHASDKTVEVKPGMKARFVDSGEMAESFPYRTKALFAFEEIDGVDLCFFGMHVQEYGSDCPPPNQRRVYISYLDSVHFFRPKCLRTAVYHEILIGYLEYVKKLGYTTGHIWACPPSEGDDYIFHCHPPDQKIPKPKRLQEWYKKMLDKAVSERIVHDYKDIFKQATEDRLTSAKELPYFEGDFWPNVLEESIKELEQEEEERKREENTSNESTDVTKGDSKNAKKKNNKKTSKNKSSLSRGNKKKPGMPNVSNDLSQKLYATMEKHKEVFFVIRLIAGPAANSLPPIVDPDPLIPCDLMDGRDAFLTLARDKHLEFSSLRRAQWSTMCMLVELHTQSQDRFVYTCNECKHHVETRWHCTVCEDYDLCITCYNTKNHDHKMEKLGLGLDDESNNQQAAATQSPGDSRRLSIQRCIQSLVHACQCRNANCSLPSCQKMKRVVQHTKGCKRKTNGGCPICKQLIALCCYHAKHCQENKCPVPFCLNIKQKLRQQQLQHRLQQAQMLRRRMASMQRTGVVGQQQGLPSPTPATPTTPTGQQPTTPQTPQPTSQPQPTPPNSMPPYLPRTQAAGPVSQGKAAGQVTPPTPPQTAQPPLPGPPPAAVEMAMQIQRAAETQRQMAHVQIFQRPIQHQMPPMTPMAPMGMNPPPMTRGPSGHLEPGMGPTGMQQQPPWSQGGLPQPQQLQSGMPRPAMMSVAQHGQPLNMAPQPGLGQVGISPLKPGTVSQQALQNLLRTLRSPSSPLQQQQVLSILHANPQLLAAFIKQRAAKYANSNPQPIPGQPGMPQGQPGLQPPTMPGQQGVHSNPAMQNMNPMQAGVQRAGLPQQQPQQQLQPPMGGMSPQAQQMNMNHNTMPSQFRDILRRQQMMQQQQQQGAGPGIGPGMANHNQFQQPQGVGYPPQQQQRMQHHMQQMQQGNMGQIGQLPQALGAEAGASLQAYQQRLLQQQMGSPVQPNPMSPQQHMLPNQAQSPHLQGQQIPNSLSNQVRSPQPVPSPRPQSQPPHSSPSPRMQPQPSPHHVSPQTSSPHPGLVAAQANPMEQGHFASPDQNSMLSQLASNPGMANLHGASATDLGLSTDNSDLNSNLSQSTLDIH

Consider `CCC[C@]1(c2ccccc2)NC(=O)N(CC(=O)N(C)Cc2c(F)cccc2Cl)C1=O`, for which, in [1], the pIC50 is 4.60. The inhibition entry in test [2], in test [3], in test [4] and in test [5] was “inactive” in each case. Moreover, the inhibition in test [6] was 50%. The Activity in test [7] came to 47%; in [8] it was 33%.
As for `CC(C)CC1(c2ccccc2)NC(=O)N(CC(=O)NCc2ccc(Cl)cc2Cl)C1=O` (stereo unspecified), the inhibition entry in [9] was “inactive”.
Consider `CCC1(c2ccccc2)NC(=O)N(CC(=O)N(C)Cc2c(F)cccc2Cl)C1=O` (stereo unspecified), for which, in [10], the inhibition result is “Active”.
Consider `CC(C)c1ccc(C2(C)NC(=O)N(CC(=O)N(C)Cc3c(F)cccc3Cl)C2=O)cc1` (stereo unspecified), for which the inhibition entry in test [9] was “inactive”.
The same measure, in the same setting: the value for `CCCC1(c2ccccc2)NC(=O)N(Cc2c(F)cccc2Cl)C1=O` (stereo unspecified) was “inactive”; that for `CCC1(c2ccc(F)cc2)NC(=O)N(CC(=O)NCc2ccc(Cl)cc2Cl)C1=O` (stereo unspecified) was “inactive”; that for `CN(Cc1c(F)cccc1Cl)C(=O)CN1C(=O)NC2(CCCCc3ccccc32)C1=O` (stereo unspecified) was “inactive”.
Still for that read-out and setting: with `CCCCC1(c2ccccc2)NC(=O)N(CC(=O)NCc2ccc(Cl)cc2Cl)C1=O` (stereo unspecified) the entry was “inactive”; with `CCCC1(c2ccccc2)NC(=O)N(Cc2ccc(F)cc2Cl)C1=O` (stereo unspecified), “inactive”.

A word on the pIC50: it is the IC50 on a negative log10 scale, so that one unit is a factor of ten. In general, inhibition refers to the percentage by which the read-out fell short of the control.
